Bioassay records as filed in PubChem.
The sample as a whole holds a higher share of hits than the screen did.
IDH1 R132H inh: blocks human IDH1 R132H reductase activity; diaphorase/resazurin fluorescence, 60 min; O75874; inhibition, % at 10 µM; actives 0.18% (n = 70,000); in the data active = inhibition above about 34%; inconclusive = no clear call, values can overlap the other calls; inactive = below about 11%
Target sequence (O75874 whole entry R132H): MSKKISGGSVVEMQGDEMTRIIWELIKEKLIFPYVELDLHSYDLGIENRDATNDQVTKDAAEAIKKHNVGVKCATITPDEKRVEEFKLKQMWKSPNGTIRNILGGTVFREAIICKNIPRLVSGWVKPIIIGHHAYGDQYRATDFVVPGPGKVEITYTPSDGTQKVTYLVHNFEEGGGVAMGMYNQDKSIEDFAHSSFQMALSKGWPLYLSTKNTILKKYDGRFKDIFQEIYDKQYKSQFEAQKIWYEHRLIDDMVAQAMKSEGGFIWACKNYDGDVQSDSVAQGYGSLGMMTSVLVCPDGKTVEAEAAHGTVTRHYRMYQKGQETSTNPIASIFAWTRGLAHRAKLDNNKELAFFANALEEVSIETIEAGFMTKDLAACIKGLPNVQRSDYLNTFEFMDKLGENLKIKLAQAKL
GASC1 inh: blocks human GASC-1 (KDM4C) demethylase activity | GST-KDM4C 2-372, H3K9me3 peptide, LANCE TR-FRET | inhibition, % at 12.5 µM | actives 0.15% (n = 96,000);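 active = mean replicate inhibition above about 25%, with at least 55% of replicates also reaching it, limit read from the data, passing the limit was not always enough; inconclusive = only one of those two conditions met; inactive = neither condition met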
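reagent = H3K9me3 peptide substrate, Fe(II), 2-oxoglutarate | system = GST-tagged GASC-1 (JMJD2C) catalytic fragment, aa 2-372 | amount = enzyme final amount 10 nM | read-out = Fall in 671/618 emission ratio as inhibition | medium = HEPES buffer, pH 7.5, plus ascorbate | schedule = 30 min reaction, 60 min detection, RT | measured by = LANCE TR-FRET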
T cruzi growth-1: T. cruzi proliferation inhibition; T. cruzi beta-gal in NIH3T3, GalScreen luminescence, 90 h; inhibition, % at 8.34 µM; actives 5.9% (n = 77,000); AID 624255;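 active = mean inhibition above about 93%, with at least 55% of replicates each passing it, limit read from the data, passing the limit was not always enough; inconclusive = only one of those two conditions holds; inactive = neither condition holds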
T cruzi growth-2: Trypanosoma cruzi proliferation inhibition. AID 651739. actives 72% (n = 5,600). inhibition, % at 8.35 µM. T. cruzi beta-gal in NIH3T3, GalScreen luminescence, 90 h. shares compounds with T cruzi growth-1;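 active = mean replicate inhibition above about 95% and at least 55% of replicates individually reaching it, limit read from the data; inconclusive = only one of the two criteria is met; inactive = neither criterion is met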
T cruzi growth-3: blocks T. cruzi growth in NIH3T3 host cells. shares compounds with T cruzi growth-1. T. cruzi beta-gal in NIH3T3, GalScreen luminescence, 90 h. inhibition, % at 2.09 µM. actives 21% (n = 5,600). AID 651740;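 active = mean inhibition above about 95%, with at least 55% of replicates also reaching it, limit read from the data; inconclusive = meets just one of the two conditions; inactive = meets neither condition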
NIH3T3 tox: kills mouse NIH/3T3 fibroblasts | NIH/3T3 viability, CellTiter-Glo ATP luminescence, 90 h | cytotoxicity (signal decrease), % at 8.35 µM | actives 14% (n = 5,600) | shares compounds with T cruzi growth-1;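 active = mean signal decrease across replicates above about 35% based on untreated-well scatter, with enough replicates individually passing, limit read from the data; inconclusive = no rule stated though some were filed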
3T3 cytotox 2: kills mouse NIH/3T3 fibroblasts; shares compounds with T cruzi growth-1; NIH/3T3 viability, CellTiter-Glo ATP luminescence, 90 h; inhibition, % at 24.9 µM; actives 56% (n = 5,600);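 active = mean loss of cell viability signal at or above a set limit, and enough replicates individually reaching it; inconclusive = meets only the mean limit or only the replicate share; inactive = meets neither condition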
A number is an active result.

How did CN(C)C(=O)C[C@@H]1C[C@H]2c3cc(NS(=O)(=O)c4ccc(F)cc4)ccc3O[C@H]2[C@H](CO)O1 do in these assays?
IDH1 R132H inh: inactive; GASC1 inh: inactive; T cruzi growth-1: 104; T cruzi growth-2: inactive; T cruzi growth-3: inactive; NIH3T3 tox: inactive; 3T3 cytotox 2: inactive

What do the screens show for `COc1ccccc1NC(=O)Nc1ccc2c(c1)OC[C@@H](C)N(Cc1ccccc1C(=O)O)C[C@@H](C)[C@H](OC)CN(C)C2=O`?
IDH1 R132H inh: inactive; GASC1 inh: inactive; T cruzi growth-1: inactive

How did C[C@H]1CCCCO[C@H](CN(C)C(=O)Nc2ccc(C(F)(F)F)cc2)[C@@H](C)CN([C@@H](C)CO)C(=O)c2cc(NS(C)(=O)=O)ccc2O1 do in these assays?
IDH1 R132H inh: inactive; GASC1 inh: inactive; T cruzi growth-1: 97; T cruzi growth-2: 113; T cruzi growth-3: inactive; NIH3T3 tox: inactive; 3T3 cytotox 2: 51

What do the screens show for `C[C@H](CO)N1C[C@H](C)[C@H](CN(C)Cc2ccc(Cl)c(Cl)c2)Oc2ccc(NS(=O)(=O)c3ccc(F)cc3)cc2C1=O`?
IDH1 R132H inh: inactive; GASC1 inh: inactive; T cruzi growth-1: inactive

How did COc1cccc(S(=O)(=O)N(C)C[C@H]2Oc3ncc(C#CC(C)C)cc3C(=O)N([C@@H](C)CO)C[C@H]2C)c1 do in these assays?
IDH1 R132H inh: inactive; GASC1 inh: inactive; T cruzi growth-1: 109; T cruzi growth-2: inactive; T cruzi growth-3: inactive; NIH3T3 tox: inactive; 3T3 cytotox 2: 49

How did O=C(c1ccc(F)cc1)N1CCCCN2[C@@H](CO)[C@@H](c3ccc(-c4ccccc4)cc3)[C@@H]2C1 do in these assays?
GASC1 inh: inactive; T cruzi growth-1: inactive

How did Cc1noc(C)c1NC(=O)N(C)C[C@@H]1OCCCC[C@@H](C)Oc2ccc(NS(=O)(=O)c3cccs3)cc2C(=O)N([C@H](C)CO)C[C@H]1C do in these assays?
IDH1 R132H inh: inactive; GASC1 inh: inactive; T cruzi growth-1: inactive

Results for C[C@H]1CCCCO[C@H](CN(C)C(=O)Nc2ccccc2)[C@@H](C)CN([C@@H](C)CO)C(=O)c2cc(NS(=O)(=O)c3ccc(Cl)cc3)ccc2O1 ?
GASC1 inh: inactive; T cruzi growth-1: inconclusive; T cruzi growth-2: 103; T cruzi growth-3: inactive; NIH3T3 tox: inactive; 3T3 cytotox 2: inactive

Results for CCCNC(=O)N(C)C[C@@H]1Oc2cc(C#C[C@H](C)O)ccc2S(=O)(=O)N([C@@H](C)CO)C[C@@H]1C ?
GASC1 inh: inactive; T cruzi growth-1: inactive

Results for C[C@H]1CN([C@@H](C)CO)C(=O)c2cc(C#Cc3ccccc3F)cnc2O[C@@H]1CN(C)S(C)(=O)=O ?
IDH1 R132H inh: inactive; GASC1 inh: inactive; T cruzi growth-1: inactive

Results for C[C@@H]1CCCCO[C@H](CN(C)Cc2ccc3c(c2)OCO3)[C@H](C)CN([C@H](C)CO)C(=O)c2cc(NC(=O)Nc3ccc(F)cc3)ccc2O1 ?
GASC1 inh: inactive; T cruzi growth-1: 96; T cruzi growth-2: 103; T cruzi growth-3: inactive; NIH3T3 tox: inactive; 3T3 cytotox 2: 104

How did CC(=O)N1CCCCN2[C@H](CO)[C@H](c3ccc(C#Cc4ccccc4F)cc3)[C@H]2C1 do in these assays?
GASC1 inh: inactive; T cruzi growth-1: inactive

What do the screens show for `C[C@H]1CN([C@@H](C)CO)C(=O)c2cc(C#CC(C)(C)O)cnc2O[C@@H]1CN(C)Cc1cccc(F)c1`?
IDH1 R132H inh: inactive; GASC1 inh: inactive

Results for COc1ccccc1C#Cc1ccc([C@@H]2[C@@H](C#N)N(C(=O)C3CCC3)[C@@H]2CO)cc1 ?
GASC1 inh: inactive; T cruzi growth-1: inactive

What do the screens show for `O=C(C[C@@H]1C[C@@H]2c3cc(NC(=O)Nc4ccc(C(F)(F)F)cc4)ccc3O[C@@H]2[C@H](CO)O1)NCc1ccc2c(c1)OCO2`?
IDH1 R132H inh: inactive; GASC1 inh: inactive; T cruzi growth-1: inactive

How did C[C@H](CO)N1C[C@H](C)[C@H](CN(C)Cc2ccc(Cl)c(Cl)c2)Oc2ccc(NC(=O)Nc3ccc(C(F)(F)F)cc3)cc2C1=O do in these assays?
IDH1 R132H inh: inactive; GASC1 inh: inactive; T cruzi growth-1: 103.1; T cruzi growth-2: 97.7; T cruzi growth-3: 109.3; NIH3T3 tox: inactive; 3T3 cytotox 2: 107.5

What do the screens show for `CCn1c(SCC(=O)Nc2ccc3c(c2)OCCO3)nnc1-c1cccc(Cl)c1`?
IDH1 R132H inh: inactive

What do the screens show for `CC1CCc2sc3ncnc(NCCN4CCOCC4)c3c2C1` (stereo unspecified)?
IDH1 R132H inh: inactive

Results for CC=Cc1ccc2n(c1=O)C[C@H]1[C@H](CO)[C@@H](C(=O)N3CCCCC3)N(Cc3ccccc3)[C@@H]21 (mixture of isomers) ?
GASC1 inh: inactive; T cruzi growth-1: inactive

What do the screens show for `Cc1noc(C)c1S(=O)(=O)Nc1ccc2c(c1)C(=O)N([C@H](C)CO)C[C@@H](C)[C@H](CN(C)S(=O)(=O)c1ccc(Cl)cc1)OCCCC[C@@H](C)O2`?
GASC1 inh: inactive; T cruzi growth-1: 104; T cruzi growth-2: 107; T cruzi growth-3: inactive; NIH3T3 tox: inactive; 3T3 cytotox 2: inactive

Results for C[C@@H]1CN([C@@H](C)CO)S(=O)(=O)c2ccc(C#Cc3ccccc3F)cc2O[C@@H]1CN(C)C(=O)Cc1cccnc1 ?
IDH1 R132H inh: inactive; GASC1 inh: inactive; T cruzi growth-1: inconclusive; T cruzi growth-2: 102; T cruzi growth-3: inactive; NIH3T3 tox: inactive; 3T3 cytotox 2: 70

How did CCCC#Cc1ccc2c(c1)O[C@@H](CN(C)C(=O)c1ccccc1F)[C@@H](C)CN([C@H](C)CO)S2(=O)=O do in these assays?
IDH1 R132H inh: inactive; GASC1 inh: inactive; T cruzi growth-1: inactive

How did OC[C@@H]1[C@@H](c2ccc(C#CC3(O)CCCC3)cc2)[C@H]2CN(Cc3ccccc3F)CCCCN12 do in these assays?
GASC1 inh: inactive; T cruzi growth-1: 105; T cruzi growth-2: inactive; T cruzi growth-3: inactive; NIH3T3 tox: inactive; 3T3 cytotox 2: 58

Results for CNC[C@@H]1OCc2cn(nn2)CCCC(=O)N([C@@H](C)CO)C[C@@H]1C ?
IDH1 R132H inh: inactive; GASC1 inh: inactive; T cruzi growth-1: inactive

Results for C[C@@H]1CN([C@H](C)CO)S(=O)(=O)c2ccc(Br)cc2O[C@H]1CN(C)C(=O)Nc1ccc(F)cc1 ?
GASC1 inh: inactive; T cruzi growth-1: inactive

Results for CC=Cc1ccc2n(c1=O)C[C@@H]1[C@@H](CO)[C@H](C(=O)Nc3nccs3)N(C(=O)CC)[C@H]21 (mixture of isomers) ?
GASC1 inh: inactive; T cruzi growth-1: inactive

What do the screens show for `Cc1ccc(-n2ncc(C(=O)NCc3ccccn3)c2NC(=O)c2ccco2)cc1C`?
IDH1 R132H inh: inactive
